Bioassay records: PubChem, several laboratories
CHOP inhibitor = CHOP inhibition in unfolded protein response | actives 3.8% (n = 220,000) | AID 2732 | inhibition, % at 10 µM | CHO-K1 CHOP-promoter luciferase, tunicamycin-induced, 15-18 h;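 active = compounds that reduced the stress-induced luciferase reporter signal by more than about 70% of percent inhibition, limit read from the data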;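 note: 0% = tunicamycin plus vehicle and 100% = wells without tunicamycin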
CHOP UPR activ = activators of apoptotic arm of unfolded protein response (CHOP); CHO-CHOP luciferase reporter, UPR activation, luminescence; percent of tunicamycin response over DMSO baseline; activation, % at 10 µM; actives 0.34% (n = 330,000);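 active = at 10 µM dose, activation of 40% or more, normalized to positive control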;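 note: 100% = tunicamycin at 10 µg/mL and 0% = DMSO alone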
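System: CHO CHOP reporter cells. Amount: 500 cells per well. Buffer or medium: F12 medium, 10% FBS. Compound dosing: one dose, 10 µM in 0.5% DMSO. Incubation: 6 h compound exposure at 37 °C after overnight seeding. Technique: Steady-Glo luciferase luminescence. Benchmarks: tunicamycin and DMSO controls.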
UPR XBP1 act = adaptive UPR (XBP1) activation. CHO-XBP1 luciferase reporter, IRE1-XBP1 UPR activation, luminescence; percent of tunicamycin response, DMSO as zero. activation, % at 20 µM. actives 0.33% (n = 330,000). AID 463104;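 active = versus positive control, 20 µM dose yields 30% or more activation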;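 note: 100% = tunicamycin at 10 µg/mL and 0% = DMSO only wells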
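Material: CHO-XBP1 cells stably carrying IRE1-XBP1-driven luciferase reporter / Amount: 1000 cells per well / Compound: 20 µM, 1% DMSO / Times: 6 h treatment, 37 °C / Detection: luciferase luminescence / Measure: % activation of reporter signal versus tunicamycin and DMSO controls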
hiPSC survival = hiPSC single-cell survival enhancement | ATPlite luminescence; 100% = ROCK inhibitor wells, 0% = DMSO | actives 0.044% (n = 360,000) | survival enhancement, % at 20 µM; in the data active = survival enhancement above about 18%;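 note: cells exposed to compounds for 16 hours before the ATP read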
Cardio protect = modulators protecting cardiomyocytes from myocardial damage; H9c2 cardiomyocytes, H2O2 injury protection, ATPLite, 2 h; protection from H2O2 cell death, % at 20 µM; AID 588492; actives 0.63% (n = 360,000);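 active = compounds giving at least 50% protection of heart cells from peroxide-induced death in the single-dose screen, raw or plate-pattern-corrected value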;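 note: 0% = DMSO wells with peroxide and 100% = DMSO wells without peroxide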
* hit, by the source's call; nt = no result given. This is one part of a sample in which hits are shown more often than they occur.

SMILES	CHOP inhibitor	CHOP UPR activ	UPR XBP1 act	hiPSC survival	Cardio protect
CCOC(=O)Nc1ccc(N2CCOCC2)c(S(=O)(=O)Nc2ccc(Cl)cc2)c1	nt	0.5	0.8	0.2	-5.2
CCOc1ccc(NC(=O)c2cc3c(=O)n(C)c4ccccc4c3n2C)cc1	-51.3	-1.8	4.7	2.7	66.4*
CCCCc1ccc(S(=O)(=O)NC(=O)C2(C)CCN2C(=O)CC2CC2)cc1 (stereo not given)	nt	nt	nt	0.7	-2.3
CNc1snc(C)c1C(=O)OC(C)C(=O)Nc1ccc(F)cc1 (stereo not given)	nt	-3.1	-2.5	-0.8	-11.7
CCc1nc2ccc(C(=O)NCCCn3ccnc3)cn2c1N(C)Cc1ccc(Cl)cc1	nt	nt	nt	-2.4	-0.1
C[C@H]1CCC(=O)N([C@H](CSc2ccc(Br)cc2)Cc2ccccc2)CC1	nt	0.1	-3.0	-2.5	-10.1
O=C(/C=C/c1ccccc1)NC(=S)Nc1ccc(N2CCOCC2)cc1	27.5	1.3	-1.3	0.4	-2.1
O=S(=O)(NC1CC1)c1ccc(S(=O)(=O)N2CCCc3ccccc32)cc1	73.4*	-1.8	-1.1	-1.5	-13.1
O=[N+]([O-])c1ccc(NC(=S)N2CCN(c3ccc(F)cc3)CC2)cc1	84.5*	-2.8	-2.2	5.1	-17.1
CC1CCN(S(=O)(=O)c2ccc(Cl)cc2Br)CC1	78.1*	-1.1	0.5	5.3	-15.9
O=S(=O)(c1cc(Cl)ccc1Cl)N1CCCCC1	56.2	0.4	-0.9	-1.1	-3.1
Nc1cc(-c2ccc(Br)cc2)nc2cc(-c3ccccc3)nn12	81.8*	1.5	-1.2	4.7	-4.5
O=C(O)CSc1ccc2nnc(-c3cccnc3)n2n1	-8.5	-2.5	-2.7	-1.6	2.5
O=C(NC(=S)Nc1ccc(NC(=O)c2cccs2)cc1)c1ccco1	19.3	3.2	0.4	0.2	6.3
O=c1c2ccccc2c(-c2cccc(C(F)(F)F)c2)nn1-c1ccccc1	29.1	0.8	-4.3	0.8	-4.3
O=C(Nc1ccc(Cl)c([N+](=O)[O-])c1)C(Sc1ccccc1)c1ccccc1 (stereo not given)	83.5*	5.2	1.8	-1.3	-10.7
CC(=O)c1c(C)[nH]c(C(=O)OCC(=O)Nc2ccc(C)cc2[N+](=O)[O-])c1C	89.4*	3.4	-3.6	-0.3	-7.9
COc1ccc(N2CCN(C(=O)C3CCC(Cn4c(=S)[nH]c5ccccc5c4=O)CC3)CC2)cc1 (stereo not given)	70.8*	2.8	-0.4	-1.0	-3.8
CC(C)Cn1c([N+](=O)[O-])nc2c1c(=O)[nH]c(=O)n2C	-71.7	13.0	2.9	0.0	4.1
COC(=O)c1cc2c(ccn2-c2ccc(F)cc2)n1CC(C)C	23.4	-0.4	4.5	0.5	-9.2
CCOC(=O)C1=C(CSc2nc3ccccc3s2)NC(=O)NC1c1cc(C)ccc1C (stereo not given)	75.1*	-1.5	-2.0	-0.3	-6.2
COc1ccccc1-c1cc2nc(-c3ccccc3)cc(N3CCN(C(=O)c4ccco4)CC3)n2n1	nt	nt	nt	-0.8	54.9*
COc1nc(Nc2cccc(C)c2)nc(N2CCCCC2)n1	71.0*	2.2	1.9	-0.5	-12.1
CC(C)N1C(=O)S/C(=C/c2cccnc2)C1=O	-16.4	1.2	4.8	-0.8	2.6
COc1ccc(CN2CCCCCC2)cc1OC	nt	0.7	2.8	3.9	-3.0
SMILES	CHOP inhibitor	CHOP UPR activ	UPR XBP1 act	hiPSC survival	Cardio protect
Cc1ccnc(NC(=O)Nc2ccc(F)cc2)c1	3.9	2.3	3.5	-1.9	-17.5
O=C1c2ccccc2NC(c2ccc([N+](=O)[O-])cc2)N1O (stereo not given)	39.6	-2.6	-2.8	0.8	62.0*
O=S(=O)(Nc1cc(Sc2cccc3cccnc23)c(O)c2ccccc12)c1ccccc1	101.0*	nt	nt	nt	nt
CC(C)(C)C(=O)/C=c1\s/c(=C\c2ccc(-c3ccc([N+](=O)[O-])cc3)o2)c(=O)n1CC(=O)NC(N)=O	15.1	2.7	9.6	-0.3	52.5*
CCc1c(C)sc(NC(=O)C2CC2)c1C(=O)OC(C)C	81.3*	0.4	-3.8	1.7	1.2
CCc1nc2c(OCCC3CCCCC3)cccn2c1N(C)C(=O)c1ccc(C)cc1	nt	nt	nt	2.9	-15.6
Cc1ccc(NC(=O)c2c(C(=O)Nc3ccccc3)sc3nc(C)cc(=O)n23)cc1	39.1	-0.4	2.9	0.9	0.6
CN1CCN(CCC(=O)N/N=C/c2ccccc2F)CC1	1.6	0.8	6.2	1.7	7.3
CC(C)c1ccc(CNc2ccc([N+](=O)[O-])cn2)cc1	83.4*	4.8	1.3	-0.2	-14.2
Cc1c(Cc2ccccc2)sc(NC(=O)Cc2ccccc2)c1C(N)=O	nt	0.2	-0.9	-2.7	-12.2
O=C1C(Cl)=C(NCCCO)C(=O)c2ccccc21	-0.8	2.4	-2.5	-2.0	-19.7
N#Cc1cccc2c1-c1ccccc1/C2=N/NC(N)=O	nt	-0.4	-0.1	-0.9	56.5*
O=C(NNC(=S)Nc1ccccc1)c1cc(-c2cccnc2)nc2ccccc12	-12.3	-1.5	-1.1	0.6	8.1
CCOc1ccccc1C(=O)Nc1nnc(C(C)C)s1	75.7*	2.9	8.6	-3.2	3.5
O=C(C[C@H]1C/C=C\CC[C@H](Cc2ccc(F)cc2)C(=O)O[C@H](c2ccccc2)CNC1=O)N[C@H](CO)Cc1ccccc1	nt	4.7	-3.2	-1.2	90.2*
CCCn1cnc2c(c1=O)c1nc3ccccc3nc1n2CCc1ccccc1	72.8*	-1.4	-2.3	-0.2	10.4
COCCNC(=O)c1ccc(N2CC3CC(C2)c2cccc(=O)n2C3)c(NC(=O)c2ccccc2Br)c1 (stereo not given)	nt	nt	nt	-1.2	4.6
CCN1CCN(Cc2ccc(NC(=O)c3cc(NC(=O)N4CCNC4=O)cc(OC)c3)cc2C(F)(F)F)CC1	9.5	-0.6	2.0	-2.7	-18.8
O=[N+]([O-])c1c(Nc2ccccn2)cc(Cl)c2nonc12	108.0*	-10.5	-10.9	-1.1	-16.5
COc1ccc2[nH]c3c(c2c1)CCNC3C1CC=C(C)CC1 (stereo not given)	6.1	-0.4	0.7	-2.4	16.0
CC(C)n1cc(C#N)c(N)n1	nt	nt	nt	-0.1	-9.4
CCC1(C)CC(CCNS(=O)(=O)c2ccc(C)cc2)(c2ccc(C)cc2)CCO1 (stereo not given)	72.6*	-1.8	-6.4	-0.7	-6.6
CCc1ccccc1NCC(=O)Nc1ccc(Cl)c(C(F)(F)F)c1	78.7*	0.4	0.1	1.0	-11.1
O=c1[nH]c(CN2CCc3ccccc3C2)nc2ccccc12	-1.3	-0.9	-3.2	0.1	32.8
CC(=O)Nc1ccc(NC(=O)c2ccc(Cn3cc(Cl)cn3)cc2)cc1	92.1*	-0.6	-3.8	1.2	3.7
COc1ccc2nc(NC(=O)c3sc4nc(C)cc(C)c4c3N)sc2c1	73.9*	9.4	14.7	-0.4	-13.2
O=c1oc2ccccc2cc1-c1nc2c(s1)CCCC2	95.7*	-4.4	-3.4	-3.5	-7.7
